From ChEMBL document CHEMBL1155643, “Isolation of a novel protein tyrosine phosphatase inhibitor, 2-methyl-fervenulone, and its precursors from Streptomyces” (J Nat Prod, 2000)
Calls of active or inactive are those of the source. The calls are words filed in the database; no cut-off is given here.

Legend:
[1] = test system: Pseudomonas aeruginosa; test: Antimicrobial activity against Pseudomonas aeruginosa at 100 uM; format: functional, organism-based
[2] = test system: Pseudomonas aeruginosa; test: Antimicrobial activity against Pseudomonas aeruginosa at 50 uM; format: functional, organism-based
[3] = target: T1, Tyrosine-protein phosphatase non-receptor type 2 (Homo sapiens) (UniProt P17706); test: Inhibition of TCPTP at 1 uM relative to control; design: scale not given: the % may be the effect or the level left
T1 sequence (whole entry): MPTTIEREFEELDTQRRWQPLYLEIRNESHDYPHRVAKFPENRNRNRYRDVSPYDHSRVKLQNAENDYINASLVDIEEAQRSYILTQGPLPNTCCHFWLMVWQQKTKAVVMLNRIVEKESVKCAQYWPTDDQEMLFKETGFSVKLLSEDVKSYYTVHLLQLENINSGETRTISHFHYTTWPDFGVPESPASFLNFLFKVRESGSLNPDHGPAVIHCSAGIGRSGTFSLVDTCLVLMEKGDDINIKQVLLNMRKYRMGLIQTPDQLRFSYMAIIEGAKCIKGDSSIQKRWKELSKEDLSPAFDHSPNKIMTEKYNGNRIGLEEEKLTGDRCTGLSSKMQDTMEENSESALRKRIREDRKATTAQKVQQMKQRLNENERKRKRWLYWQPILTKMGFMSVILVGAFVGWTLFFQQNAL
Procedure, shortened: (§1)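 Commercial phosphatase. pNPP dephosphorylation with 2 mM pNPP in 50 mM sodium acetate pH 5.5, 0.5 mg/mL BSA, 0.5 mM dithiothreitol, at 30 °C. Reactions stopped within the linear phase. Activity expressed as percent of the control without inhibitor. Mean of three separate enzyme preparations, each assayed in duplicate, ± S.D.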

[4] = Inhibition of protein tyrosine phosphatase alpha D1D2 domain at 1 uM relative to control; design: scale not given: the % may be the effect or the level left
Procedure, shortened: (§2)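 Bacterially expressed, purified PTPα or PTPε. pNPP (2 mM) dephosphorylation in 50 mM sodium acetate pH 5.5 with 0.5 mg/mL BSA and 0.5 mM DTT, at 30 °C, stopped during the linear phase. Percent activity relative to the uninhibited control. Average of three enzyme preparations, each run in duplicate, ± S.D.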

[5] = test system: Mycolicibacterium smegmatis; test: Antimicrobial activity against Mycobacterium smegmatis at 50 uM; format: functional, organism-based
[6] = test system: Mycolicibacterium smegmatis; test: Antimicrobial activity against Mycobacterium smegmatis at 100 uM; format: functional, organism-based
[7] = test system: Staphylococcus aureus; test: Antimicrobial activity against Staphylococcus aureus at 100 uM; format: functional, organism-based
[8] = Inhibition of protein tyrosine phosphatase LAR-D1 domain at 1 uM relative to control; design: scale not given: the % may be the effect or the level left; procedure, shortened: as §1
[9] = species: Bos taurus; test: Inhibition of calf intestinal alkaline phosphatase at 1 uM relative to control; design: scale not given: the % may be the effect or the level left
Procedure, shortened: (§3)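 Commercial enzyme acting on 2 mM pNPP in 50 mM sodium acetate with 0.5 mg/mL BSA and 0.5 mM DTT, at 30 °C, linear phase. pH 7 for CIP; pH 5.5 plus 2 mM Mn2+ for λPP. Percent of the no-inhibitor control. Three enzyme preparations, each in duplicate, ± S.D.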

[10] = test system: Proteus vulgaris; test: Antimicrobial activity against Proteus vulgaris at 100 uM; format: functional, organism-based
[11] = Inhibition of protein tyrosine phosphatase CD45 domain at 1 uM relative to control; design: scale not given: the % may be the effect or the level left; procedure, shortened: as §1
[12] = test system: Curvularia; test: Antimicrobial activity against Curvularia sp. at 50 uM; format: functional, organism-based
[13] = test system: Escherichia coli; test: Antimicrobial activity against Escherichia coli at 50 uM; format: functional, organism-based
[14] = test system: Yersinia sp.; test: Inhibition of Yersinia sp. protein tyrosine phosphatase yop at 1 uM relative to control; design: scale not given: the % may be the effect or the level left; procedure, shortened: as §1
[15] = test system: Candida albicans; test: Antimicrobial activity against Candida albicans at 100 uM; format: functional, organism-based
[16] = test system: Proteus vulgaris; test: Antimicrobial activity against Proteus vulgaris at 50 uM; format: functional, organism-based
[17] = target: T2, Serine/threonine-protein phosphatase (Enterobacteria phage lambda) (UniProt P03772); test: Inhibition of enterobactera phage lambda PP at 1 uM relative to control; design: scale not given: the % may be the effect or the level left; procedure, shortened: as §3
T2 sequence (whole entry): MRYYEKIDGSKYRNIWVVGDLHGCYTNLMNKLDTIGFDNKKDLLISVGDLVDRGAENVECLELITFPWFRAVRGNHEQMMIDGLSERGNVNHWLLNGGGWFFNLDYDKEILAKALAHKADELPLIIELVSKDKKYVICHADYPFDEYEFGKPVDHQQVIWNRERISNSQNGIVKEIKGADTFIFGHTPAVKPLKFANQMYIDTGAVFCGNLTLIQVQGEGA

[18] = test system: Curvularia; test: Antimicrobial activity against Curvularia sp. at 100 uM; format: functional, organism-based
[19] = test system: Escherichia coli; test: Antimicrobial activity against Escherichia coli at 100 uM; format: functional, organism-based
[20] = test system: Staphylococcus aureus; test: Antimicrobial activity against Staphylococcus aureus at 50 uM; format: functional, organism-based
[21] = test system: Candida albicans; test: Antimicrobial activity against Candida albicans at 50 uM; format: functional, organism-based
[22] = Inhibition of protein tyrosine phosphatase epsilon D1D2 domain at 1 uM relative to control; design: scale not given: the % may be the effect or the level left; procedure, shortened: as §2
[23] = test system: Enterococcus faecalis; test: Antimicrobial activity against Enterococcus faecalis at 50 uM; format: functional, organism-based
[24] = test system: Enterococcus faecalis; test: Antimicrobial activity against Enterococcus faecalis at 100 uM; format: functional, organism-based

Cn1nc2c(nc1=O)c(=O)n(C)c(=O)n2C
Activity [1]: inactive
Activity [2]: inactive
Activity [3]: 34%
Activity [4]: 17%
Activity [5]: inactive
Activity [6]: inactive
Activity [7]: inactive
Activity [8]: 17%
Activity [9]: 100%
Activity [10]: inactive
Activity [11]: 15%
Activity [12]: inactive
Activity [13]: inactive
Activity [14]: 10%
Activity [15]: inactive
Activity [16]: inactive
Activity [17]: 48%
Activity [18]: inactive
Activity [19]: inactive
Activity [20]: inactive
Activity [21]: inactive
Activity [22]: 17%
Activity [23]: inactive
Activity [24]: inactive

Cn1nc2c(nc1=O)n(C)c(=O)n2C
Activity [3]: 99%
Activity [4]: 98%
Activity [8]: 97%
Activity [9]: 99%
Activity [11]: 96%
Activity [14]: 95%
Activity [17]: 100%
Activity [22]: 99%
